Laboratory results from ChEMBL document CHEMBL1128190, “Inhibition of E-selectin-, ICAM-1-, and VCAM-1-mediated cell adhesion by benzo[b]thiophene-, benzofuran-, indole-, and naphthalene-2-carboxamides: identification of PD 144795 as an antiinflammatory agent” (J Med Chem, 1995).
pIC50: −log10 of the molar value. Values belong to the molecule of their own block, whether it stands above or below them.

Columns and labels:
[1] = The compound was tested for cell adhesion by measuring the inhibitory concentration against Human umbilical vein endothelial cell (HUVEC) activation, using Na51CrO4 as radioligand.; format: functional, cell-based
[2] = Cell adhesion measured using the inhibitory concentration against Human umbilical vein endothelial cell (HUVEC) activation, with Na51CrO4 as radioligand at 100 uM; format: functional
How it was run: (§1)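 Confluent second-passage HUVEC monolayers were stimulated with TNF-α (200 U/mL) for 4 h with or without compound at 100 μM, then washed. Fresh human neutrophils labelled with Na⁵¹CrO₄ (5 × 10⁵) were added for 30 min at 37 °C. Non-adherent cells were aspirated and adherent cells lysed in NH₄OH; lysates were γ-counted. Results are % inhibition of TNF-stimulated adherence, triplicate. IC50 came from linear regression at 33.3–1.0 μM.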

[3] = The compound was tested for cell adhesion by measuring the inhibitory concentration against Human umbilical vein endothelial cell (HUVEC) activation using neutrophils labelled with calcein-AM at 100 uM; format: functional
[4] = The compound was tested for inhibitory activity against intercellular adhesion molecule (ICAM)-1 mediated cell adhesion in Human umbilical endothelial cell culture, by using HUVEC surface expression assay.; format: functional, cell-based
How it was run: (§2)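 HUVECs were pretreated with compound for 30 min, then stimulated with TNF-α (140 U/mL final) for 4 h at 37 °C. Unstimulated background was subtracted and results given as % inhibition versus vehicle. IC50 came from linear regression; average of two triplicate assays.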

[5] = The compound was tested for inhibitory activity against vascular cell adhesion molecule (VCAM)-1 mediated cell adhesion in Human aortic endothelial cell culture, by using HAEC surface expression assay.; format: functional, cell-based
How it was run: (§3)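 Human aortic endothelial cells at confluence were incubated with TNF-α (250 U/mL) and compound (0.005% DMSO final) for 18 h, then formalin-fixed. Cells were probed with anti-VCAM-1 mAb (2 h, 37 °C), then biotin anti-mouse IgG+IgM F(ab)₂ (1 h), then [¹²⁵I]streptavidin (15 min, 4 °C). NaOH digests were counted.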

Rattus norvegicus [6] = assay: Inhibitory activity against Mycobacterium-induced foot-pad edema(MFE); format: functional
[7] = The compound was tested for inhibitory activity against E-Selectin mediated cell adhesion in Human umbilical endothelial cell culture, by using HUVEC surface expression assay.; format: functional, cell-based
How it was run: (§4)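 Confluent HUVECs were given compound 30 min before TNF-α (140 U/mL final), then incubated 4 h at 37 °C. Unstimulated background was subtracted and results given as % inhibition versus vehicle. IC50 came from linear regression; average of two assays, each in triplicate.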

[8] = The compound was tested for inhibitory activity against intercellular adhesion molecule (ICAM)-1 mediated cell adhesion in Human aortic endothelial cell culture, by using HAEC surface expression assay.; format: functional, cell-based
How it was run: (§5)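 Confluent human aortic endothelial cells were incubated with TNF-α (250 U/mL) and compound (0.005% DMSO final) for 18 h. Cells were formalin-fixed and probed with anti-ICAM-1 mAb (2 h, 37 °C), then peroxidase anti-mouse IgG (1 h) and colour reagent (15 min). Read-out was OD414.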

[9] = The compound was tested for inhibitory activity against vascular cell adhesion molecule (VCAM)-1 mediated cell adhesion in Human aortic endothelial cell culture, by using HAEC surface expression assay at 50 uM; format: functional; how it was run: as §3
[10] = The compound was tested for inhibitory activity against intercellular adhesion molecule (ICAM)-1 mediated cell adhesion in Human aortic endothelial cell culture, by using HAEC surface expression assay at 50 uM; format: functional; how it was run: as §5
[11] = The compound was tested for cell adhesion by measuring the inhibitory concentration against Human umbilical vein endothelial cell (HUVEC) activation, using calcein-AM as radioligand at 100 uM; format: functional
[12] = The compound was tested for cell adhesion by measuring the inhibitory concentration against Human umbilical vein endothelial cell (HUVEC) activation, using calcein-AM radioligand at 100 uM; format: functional
Rattus norvegicus [13] = assay: Inhibitory activity against Mycobacterium-induced foot-pad edema(MFE) at 50 mg/kg; format: functional
[14] = Inhibitory activity against E-Selectin mediated cell adhesion in Human umbilical endothelial cell culture, by using HUVEC surface expression assay.; format: functional, cell-based
How it was run: as §4, with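 “°C. Cells were formalin-fixed and surface E-selectin detected by cell ELISA (mouse anti-E-selectin 0.5 μg/mL, peroxidase anti-mouse IgG), with absorbance at 414 nm.” for “°C.”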

[15] = Inhibitory activity against intercellular adhesion molecule (ICAM)-1 mediated cell adhesion in Human umbilical endothelial cell culture, by using HUVEC surface expression assay.; format: functional, cell-based
How it was run: as §2, with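 “°C. After formalin fixation, surface ICAM-1 was measured by cell ELISA (mouse anti-ICAM-1 0.5 μg/mL, peroxidase anti-mouse IgG), with absorbance at 414 nm.” for “°C.”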

[16] = The compound was tested for cell adhesion by measuring the inhibitory concentration against Human umbilical vein endothelial cell (HUVEC) activation, using Na51CrO4 as radioligand at 50 uM; format: functional
[17] = The compound was tested for cell adhesion by measuring the inhibitory concentration against Human umbilical vein endothelial cell (HUVEC) activation, using calcein-AM as radioligand at 33 uM; format: functional
[18] = The compound was tested for cell adhesion by measuring the inhibitory concentration against Human umbilical vein endothelial cell (HUVEC) activation, using Na51CrO4 as radioligand at 100 uM; format: functional; how it was run: as §1
[19] = Inhibitory activity against intercellular adhesion molecule (ICAM)-1 mediated cell adhesion in Human umbilical endothelial cell culture, by using HUVEC surface expression assay at 50 uM; format: functional
How it was run: as §2, with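 “°C. After formalin fixation, surface ICAM-1 was measured by cell ELISA (mouse anti-ICAM-1 0.5 μg/mL, peroxidase anti-mouse IgG), with absorbance at 414 nm.” for “°C.”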

Rattus norvegicus [20] = assay: Inhibitory activity against Mycobacterium-induced foot-pad edema(MFE)at 50 mg/kg; format: functional
[21] = Inhibitory activity against E-Selectin mediated cell adhesion in Human umbilical endothelial cell culture, by using HUVEC surface expression assay at 50 uM; format: functional
How it was run: as §4, with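 “°C. Cells were formalin-fixed and surface E-selectin detected by cell ELISA (mouse anti-E-selectin 0.5 μg/mL, peroxidase anti-mouse IgG), with absorbance at 414 nm.” for “°C.”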

pIC50 [1]: 4.92
Structure (SMILES): COc1ccc2sc(C(N)=O)c(SC(C)C)c2c1

Structure (SMILES): COc1ccc2sc(C(N)=O)c(Sc3ccccc3)c2c1
inhibition at 100 µM [2]: 48%

Structure (SMILES): COc1ccc2sc(C(N)=O)c(OC)c2c1
inhibition at 100 µM [2]: 60%

Structure (SMILES): COc1ccc2sc(C(N)=O)c(Oc3ccccc3)c2c1
inhibition at 100 µM [2]: 59%

Structure (SMILES): COc1ccc2sc(C(=O)NC(C)C)c(OC(C)C)c2c1
inhibition at 100 µM [3]: 26%

pIC50 [1]: 5.06
pIC50 [4]: 5.40
pIC50 [5]: 5.40
pIC50 [7]: 5.18
pIC50 [8]: 5.00
Structure (SMILES): COc1ccc2c(c1)c(OC(C)C)c(C(N)=O)[s+]2[O-] (stereo not given) [listing 1 of 3 here]
ID40 (Rattus norvegicus [6]): 10.9 mg/kg

Structure (SMILES): COc1ccc2sc(C(N)=O)c(SC)c2c1
inhibition at 100 µM [2]: 81%

Structure (SMILES): COc1ccc2sc(C(=O)Nc3cccc(C(=O)O)c3)c(OC(C)C)c2c1
inhibition at 100 µM [2]: 28%

Structure (SMILES): COc1ccc2c(c1)c(OC(C)C)c(C(=O)NCc1ccccc1)[s+]2[O-] (stereo not given)
inhibition at 100 µM [2]: 15%

pIC50 [1]: 4.96
pIC50 [4]: 5.28
pIC50 [7]: 5.07
Structure (SMILES): COc1ccc2ccc(C(N)=O)c(OC(C)C)c2c1
inhibition at 50 µM [9]: 81%
inhibition at 50 µM [10]: 86%

Structure (SMILES): COc1ccc2sc(C(=O)NCC(=O)O)c(OC(C)C)c2c1
inhibition at 100 µM [2]: < 4%

Structure (SMILES): COc1ccc2sc(C(N)=O)c(SCCCCC(=O)O)c2c1
inhibition at 100 µM [11]: 37%

Structure (SMILES): COc1ccc2sc(C(=O)NCc3ccccc3)c(OC(C)C)c2c1
inhibition at 100 µM [12]: 35%

pIC50 [1]: 5.40
pIC50 [14]: 5.02
pIC50 [15]: 5.24
Structure (SMILES): COc1ccc2c(c1)c(OC(C)C)c(C(N)=O)[s+]2[O-] (stereo not given) [listing 2 of 3 here]
inhibition in vivo at 50 mg/kg (Rattus norvegicus [13]): 83%

Structure (SMILES): COc1ccc2c(OC(C)C)c(C(N)=O)sc2c1
inhibition at 100 µM [2]: 24%

Structure (SMILES): CC(C)Oc1c(C(N)=O)sc2ccc(Cl)cc12
inhibition at 100 µM [2]: 72%

Structure (SMILES): COc1ccc2c(c1)c(OC(C)C)c(C(=O)Nc1ccccc1)[s+]2[O-] (stereo not given)
inhibition at 100 µM [11]: < 4%

Structure (SMILES): CC(C)Sc1c(C(N)=O)sc2ccccc12
inhibition at 100 µM [2]: 34%

Structure (SMILES): CC(C)OC1=C(C(N)=O)S(=O)(=O)c2ccc(O)cc21
inhibition at 50 µM [16]: < 4%

pIC50 [1]: 5.10
pIC50 [4]: 5.60
pIC50 [7]: 5.10
Structure (SMILES): COc1ccc2[nH]c(C(N)=O)c(OC(C)C)c2c1
inhibition at 50 µM [9]: 83%
inhibition at 50 µM [10]: 89%

Structure (SMILES): CCNC(=O)c1ccc2ccc(OC)cc2c1OC(C)C
inhibition at 100 µM [2]: 73%

Structure (SMILES): CC(C)Oc1c(C(N)=O)oc2ccccc12
inhibition at 100 µM [2]: 20%

Structure (SMILES): CC(C)Oc1c(C(N)=O)sc2ccc(N)cc12
inhibition at 100 µM [2]: 49%

Structure (SMILES): COc1ccc2sc(C(=O)NC(C)C)c(SC(C)C)c2c1
inhibition at 33 µM [17]: 22%

pIC50 [1]: 4.47
Structure (SMILES): COCn1c(C(N)=O)c(OC(C)C)c2cc(OC)ccc21

Structure (SMILES): COc1ccc2sc(C(=O)Nc3ccccc3)c(OC(C)C)c2c1
inhibition at 100 µM [2]: 12%

pIC50 [14]: 5.30
pIC50 [15]: 5.57
Structure (SMILES): CC(C)Oc1c(C(N)=O)[s+]([O-])c2ccc(O)cc12 (stereo not given)

Structure (SMILES): COc1ccc2c(c1)c(OC(C)C)c(C(=O)NC(C)C)[s+]2[O-] (stereo not given)
inhibition at 100 µM [18]: 8%

Structure (SMILES): COc1ccc2sc(C(N)=O)c(SCC(=O)O)c2c1
inhibition at 33 µM [17]: 7%

Structure (SMILES): COc1ccc2c(c1)c(OC(C)C)c(C(N)=O)[s+]2[O-] (stereo not given) [listing 3 of 3 here]
inhibition at 50 µM [19]: 24%
inhibition at 50 µM [16]: 20%
inhibition in vivo at 50 mg/kg (Rattus norvegicus [20]): 5%
inhibition at 50 µM [21]: 25%
